# Key:
# Jurkat = experiment: Antiproliferative activity against human Jurkat cells assessed as reduction in cell growth incubated for 72 hrs by MTT assay; format: functional, cell-based
# Summary of the method: (§1)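 Colorimetric MTT assay on human tumour lines K562 (chronic myeloid leukemia), HL-60 (promyelocytic leukemia), Jurkat (T cell leukemia), Raji (Burkitt's lymphoma), HT-29 (colorectal adenocarcinoma), HeLa (cervix adenocarcinoma) and normal lung fibroblast MRC-5; cells exposed to compounds for 72 h. IC50 taken as concentration giving 50% growth inhibition versus untreated control.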
# Raji = experiment: Antiproliferative activity against human Raji cells assessed as reduction in cell growth incubated for 72 hrs by MTT assay; format: functional, cell-based
# Summary of the method: (§2)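 Colorimetric MTT assay on human tumour lines K562 (chronic myeloid leukemia), HL-60 (promyelocytic leukemia), Jurkat (T cell leukemia), Raji (Burkitt's lymphoma), HT-29 (colorectal adenocarcinoma), HeLa (cervix adenocarcinoma) and normal lung fibroblast MRC-5; cells exposed to compounds for 72 h.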
# HeLa = experiment: Antiproliferative activity against human HeLa cells assessed as reduction in cell growth incubated for 72 hrs by MTT assay; format: functional, cell-based; summary of the method: as §1
# K562 [1] = experiment: Cell cycle arrest in human K562 cells assessed as accumulation in G0/G1 phase incubated for 24 hrs by propidium iodide staining based flow cytometry (reference value: 36.28%); format: functional
# Summary of the method: (§3)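 Exponentially growing K562 cells treated for 24 or 72 h, untreated cells as control; cells stained with propidium iodide and DNA content read by flow cytometry. Phase distribution (subG1, G0/G1, S, G2/M) taken from one-parameter histograms, subG1 scored as hypodiploid, apoptotic cells.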
# K562 [2] = experiment: Cell cycle arrest in human K562 cells assessed as accumulation in S phase incubated for 24 hrs by propidium iodide staining based flow cytometry (reference value: 48.38%); format: functional; summary of the method: as §3
# K562 [3] = experiment: Induction of apoptosis in human K562 cells assessed as 85 kDa PARP level incubated for 72 hrs by Western blot analysis (reference value: 100%); format: functional
# Summary of the method: (§4)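 K562 cells treated for 72 h; Bcl-2, BAX, caspase 3 precursor (32 kDa), caspase 3 active subunit (18 kDa) and PARP (112 and 85 kDa) measured by Western blot and expressed as % of untreated control.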
# K562 [4] = experiment: Induction of necrosis in human K562 cells incubated for 72 hrs by annexin V FITC and propidium iodide staining based flow cytometry relative to control; format: functional; set-up: concentration or dose not given beside the values
# Summary of the method: (§5)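 K562 cells treated for 72 h, stained with Annexin V-FITC/propidium iodide and analysed by flow cytometry. Apoptotic, necrotic and live fractions scored as percent of gated cells; specific apoptosis and specific necrosis calculated from these counts.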
# K562 [5] = experiment: Cell cycle arrest in human K562 cells assessed as accumulation in sub-G1 phase incubated for 24 hrs by propidium iodide staining based flow cytometry (reference value: 1.05%); format: functional; summary of the method: as §3
# K562 [6] = experiment: Induction of apoptosis in human K562 cells assessed as Bcl2 level incubated for 72 hrs by Western blot analysis (reference value: 100%); format: functional; summary of the method: as §4
# K562 [7] = experiment: Cell cycle arrest in human K562 cells assessed as accumulation in G2/M phase incubated for 24 hrs by propidium iodide staining based flow cytometry (reference value: 14.29%); format: functional; summary of the method: as §3
# K562 [8] = experiment: Cell cycle arrest in human K562 cells assessed as accumulation in S phase incubated for 72 hrs by propidium iodide staining based flow cytometry (reference value: 36.05%); format: functional; summary of the method: as §3
# K562 [9] = experiment: Cell cycle arrest in human K562 cells assessed as decrease in cell accumulation at G2/M phase incubated for 72 hrs by propidium iodide staining based flow cytometry relative to tiazofurin; format: functional; summary of the method: as §3
# K562 [10] = experiment: Induction of apoptosis in human K562 cells assessed as 32 kDa Caspase 3 precursor level incubated for 72 hrs by Western blot analysis (reference value: 100%); format: functional; summary of the method: as §4
# K562 [11] = experiment: Cell cycle arrest in human K562 cells assessed as accumulation in SubG1 phase incubated for 72 hrs by propidium iodide staining based flow cytometry (reference value: 3.07%); format: functional; summary of the method: as §3
# K562 [12] = experiment: Induction of apoptosis in human K562 cells assessed as 112 kDa PARP level incubated for 72 hrs by Western blot analysis (reference value: 100%); format: functional; summary of the method: as §4
# K562 [13] = experiment: Cell cycle arrest in human K562 cells assessed as accumulation in G0/G1 phase incubated for 72 hrs by propidium iodide staining based flow cytometry (reference value: 45.43%); format: functional; summary of the method: as §3
# HT-29 = experiment: Antiproliferative activity against human HT-29 cells assessed as reduction in cell growth incubated for 72 hrs by MTT assay; format: functional, cell-based; conditions: HT-29, 72 h; summary of the method: as §1
# MRC5 = experiment: Cytotoxicity against human MRC5 cells assessed as reduction in cell viability incubated for 72 hrs by MTT assay; format: cell-based; conditions: MRC5, 72 h; summary of the method: as §2
# K562 [14] = experiment: Cell cycle arrest in human K562 cells assessed as accumulation in G2/M phase incubated for 72 hrs by propidium iodide staining based flow cytometry (reference value: 15.45%); format: functional; summary of the method: as §3
# K562 [15] = experiment: Induction of apoptosis in human K562 cells assessed as Bax level incubated for 72 hrs by Western blot analysis (reference value: 100%); format: functional; summary of the method: as §4
# K562 [16] = experiment: Induction of necrosis in human K562 cells incubated for 24 hrs by annexin V FITC and propidium iodide staining based flow cytometry relative to control; format: functional; set-up: concentration or dose not given beside the values
# K562 [17] = experiment: Induction of apoptosis in human K562 cells incubated for 24 hrs by annexin V FITC and propidium iodide staining based flow cytometry relative to control; format: functional; set-up: concentration or dose not given beside the values
# K562 [18] = experiment: Induction of apoptosis in human K562 cells incubated for 72 hrs by annexin V FITC and propidium iodide staining based flow cytometry relative to control; format: functional; set-up: concentration or dose not given beside the values; summary of the method: as §5
# HL-60 = experiment: Antiproliferative activity against human HL60 cells assessed as reduction in cell growth incubated for 72 hrs by MTT assay; format: functional, cell-based; conditions: HL-60, 72 h; summary of the method: as §1
# K562 [19] = experiment: Induction of apoptosis in human K562 cells assessed as 18 kDa Caspase 3 active subunit level incubated for 72 hrs by Western blot analysis (reference value: 100%); format: functional; summary of the method: as §4
# K562 [20] = experiment: Antiproliferative activity against human K562 cells assessed as reduction in cell growth incubated for 72 hrs by MTT assay; format: functional, cell-based; conditions: K562, 72 h; summary of the method: as §2
# K562 [21] = experiment: Induction of apoptosis in human K562 cells incubated for 72 hrs by annexin V FITC and propidium iodide staining based flow cytometry relative to tiazofurin; format: functional; summary of the method: as §5
IC50 (Jurkat),IC50 (Raji),IC50 (HeLa),IC50 (HT-29),Compound,Activity (K562 [1]),Activity (K562 [2]),Activity (K562 [3]),Activity (K562 [4]),Activity (K562 [5]),Activity (K562 [6]),Activity (K562 [7]),Activity (K562 [8]),fold change (FC) (K562 [9]),Activity (K562 [10]),Activity (K562 [11]),Activity (K562 [12]),Activity (K562 [13]),IC50 (MRC5),Activity (K562 [14]),Activity (K562 [15]),further results
> 100000 nM,40500 nM,29900 nM,2480 nM,[N-]=[N+]=N[C@H]1[C@H](O)[C@@H](CO)O[C@H]1c1nc(C(N)=O)cs1,29.73%,47.46%,169.74%,6.24%,2.32%,35.23%,20.75%,35.15%,2 - 2.4,3222.35%,13.59%,355.91%,37.65%,> 100000 nM,13.6%,186.25%,Activity (K562 [16]): 1.26%; Activity (K562 [17]): 12.47%; Activity (K562 [18]): 12.86%; IC50 (HL-60): 7550 nM; Activity (K562 [19]): 156.25%; IC50 (K562 [20]): 6280 nM
40 nM,1030 nM,1030 nM,23400 nM,NC(=O)c1csc([C@@H]2O[C@H](CO)[C@@H](O)[C@@H]2N)n1,36.67%,52.43%,570.91%,9.82%,2.58%,414.66%,9.11%,34.2%,2 - 2.4,1144.41%,17.08%,387.73%,37.94%,> 100000 nM,10.79%,193%,fold change (FC) (K562 [21]): 2; Activity (K562 [16]): 9.58%; Activity (K562 [17]): 7.07%; Activity (K562 [18]): 23.39%; IC50 (HL-60): 1020 nM; Activity (K562 [19]): 153.73%; IC50 (K562 [20]): 1970 nM
–,–,–,150 nM,COc1cccc2c1C(=O)c1c(O)c3c(c(O)c1C2=O)C[C@@](O)(C(=O)CO)C[C@@H]3O[C@H]1C[C@H](N)[C@H](O)[C@H](C)O1 [DOXORUBICIN],–,–,–,–,–,–,–,–,–,–,–,–,–,–,–,–,–

# From ChEMBL document CHEMBL4406856, “Structure based design, synthesis and in vitro antitumour activity of tiazofurin stereoisomers with nitrogen functions at the C-2' or C-3' positions” (Eur J Med Chem, 2019)
